# Data reported in ChEMBL document CHEMBL3751842, “Novel triazolothiadiazines act as potent anticancer agents in liver cancer cells through Akt and ASK-1 proteins” (Bioorg Med Chem, 2016).
# Activity calls are given as the source filed them. No cut-off for these calls is given here.
# Key:
# [1] = target: T1, Mitogen-activated protein kinase kinase kinase 5 (Homo sapiens) (UniProt Q99683); assay: Activation of ASK1 in human HuH7 cells assessed as Ser83 phosphorylation after 24 to 48 hrs by Western blot analysis; assay type: cell-based; conditions: Huh-7
# T1 sequence (whole entry): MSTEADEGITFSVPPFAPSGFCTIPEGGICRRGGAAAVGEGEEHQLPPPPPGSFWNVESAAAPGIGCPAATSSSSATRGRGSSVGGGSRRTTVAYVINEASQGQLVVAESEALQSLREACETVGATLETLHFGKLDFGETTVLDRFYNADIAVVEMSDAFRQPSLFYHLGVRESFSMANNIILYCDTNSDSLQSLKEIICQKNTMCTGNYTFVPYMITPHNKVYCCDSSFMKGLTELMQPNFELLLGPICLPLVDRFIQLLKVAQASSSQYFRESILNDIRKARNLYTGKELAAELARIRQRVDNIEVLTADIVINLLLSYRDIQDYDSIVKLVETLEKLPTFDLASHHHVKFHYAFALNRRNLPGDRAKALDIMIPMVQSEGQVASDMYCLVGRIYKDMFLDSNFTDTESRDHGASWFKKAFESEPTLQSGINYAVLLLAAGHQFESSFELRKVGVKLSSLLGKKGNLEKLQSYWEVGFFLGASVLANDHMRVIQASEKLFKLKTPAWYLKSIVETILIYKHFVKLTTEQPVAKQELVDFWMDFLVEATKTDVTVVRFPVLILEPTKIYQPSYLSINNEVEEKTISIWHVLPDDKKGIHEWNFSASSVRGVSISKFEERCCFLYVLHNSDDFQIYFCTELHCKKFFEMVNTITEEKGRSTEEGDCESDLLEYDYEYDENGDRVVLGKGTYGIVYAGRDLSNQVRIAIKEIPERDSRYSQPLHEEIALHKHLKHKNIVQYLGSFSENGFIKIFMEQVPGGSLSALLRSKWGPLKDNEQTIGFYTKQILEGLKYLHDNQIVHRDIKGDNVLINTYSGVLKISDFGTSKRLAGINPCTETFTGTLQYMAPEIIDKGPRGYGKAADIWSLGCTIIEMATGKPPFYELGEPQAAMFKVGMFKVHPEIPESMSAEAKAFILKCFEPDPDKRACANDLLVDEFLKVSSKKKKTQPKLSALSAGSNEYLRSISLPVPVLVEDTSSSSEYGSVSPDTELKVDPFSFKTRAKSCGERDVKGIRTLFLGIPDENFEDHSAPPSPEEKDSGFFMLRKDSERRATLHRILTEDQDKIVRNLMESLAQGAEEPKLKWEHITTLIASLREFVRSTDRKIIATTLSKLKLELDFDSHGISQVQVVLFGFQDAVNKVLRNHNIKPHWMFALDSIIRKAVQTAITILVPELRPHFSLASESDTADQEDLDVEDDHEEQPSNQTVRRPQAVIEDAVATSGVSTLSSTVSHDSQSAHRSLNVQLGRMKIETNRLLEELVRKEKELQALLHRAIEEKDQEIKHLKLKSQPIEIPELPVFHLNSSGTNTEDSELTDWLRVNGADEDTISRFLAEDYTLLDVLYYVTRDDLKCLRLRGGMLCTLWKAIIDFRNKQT
# Outline: (§1)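 Cells were exposed to compound or DMSO control for 24 or 48 h. Lysates were loaded at […] protein per lane and immunoblotted with antibodies diluted 1:100 to 1:500 in 5% BSA-TBS-T. Targets were p-Akt (Ser473), Akt, p-GSK3-α/β (Ser21/9), GSK3-α/β, SAPK/JNK, p-SAPK/JNK (Thr183/Tyr185), PARP, p-β-catenin, β-catenin, cyclin D1, p-ASK1 (S83) and p-ASK1 (S966). Actin served as the loading control.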
# Mahlavu = assay: Induction of apoptosis in human Mahlavu cells assessed as PARP cleavage after 24 to 48 hrs by Western blot analysis; assay type: functional, cell-based; outline: as §1
# Huh-7 [2] = assay: Induction of apoptosis in human HuH7 cells assessed as horseshoe nuclear structure at 10 uM after 48 hrs by Hoechst 33258 staining-based immunofluorescence microscopy; assay type: functional, cell-based
# Outline: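 Cells on coverslips were incubated overnight, then treated with 10 µM compound or DMSO for 48 h. They were washed in ice-cold PBS, fixed in cold methanol for 10 min, and stained with 1 µg/mL Hoechst 33258 for 5 min in the dark. Nuclei were examined by fluorescence microscopy with a 40x objective.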
# Huh-7 [3] = assay: Induction of oxidative stress in human HuH7 cells assessed as ROS accumulation at 10 uM after 48 hrs by flow cytometry analysis; assay type: functional, cell-based
# Outline: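 Huh7 and Mahlavu cells were treated after 24 h with 10 µM compound or DMSO for 48 h. Cells were then trypsinized and processed with a MUSE oxidative stress kit for flow cytometric counting of ROS-positive cells. Cells grown in selenium-deficient serum-free medium served as the positive control.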
# [4] = target: RAC-alpha serine/threonine-protein kinase (Homo sapiens) (UniProt P31749); assay: Inhibition of Akt phosphorylation in human Mahlavu cells after 24 to 48 hrs by Western blot analysis; assay type: cell-based; outline: as §1
# Sequence of RAC-alpha serine/threonine-protein kinase (Homo sapiens) (P31749 whole entry): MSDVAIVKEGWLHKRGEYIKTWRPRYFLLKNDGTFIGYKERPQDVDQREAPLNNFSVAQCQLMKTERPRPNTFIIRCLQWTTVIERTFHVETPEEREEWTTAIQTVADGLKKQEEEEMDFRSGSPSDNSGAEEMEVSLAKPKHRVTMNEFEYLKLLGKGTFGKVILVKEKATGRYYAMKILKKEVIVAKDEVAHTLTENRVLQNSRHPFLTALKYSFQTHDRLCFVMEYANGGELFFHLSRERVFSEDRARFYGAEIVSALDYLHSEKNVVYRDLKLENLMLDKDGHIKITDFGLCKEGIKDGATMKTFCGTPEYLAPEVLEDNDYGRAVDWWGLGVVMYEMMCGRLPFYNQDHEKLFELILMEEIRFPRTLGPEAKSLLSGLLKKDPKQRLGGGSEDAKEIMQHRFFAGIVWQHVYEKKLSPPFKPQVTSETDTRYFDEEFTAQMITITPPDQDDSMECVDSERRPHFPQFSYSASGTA
# [5] = target: T2, Catenin beta-1 (Homo sapiens) (UniProt P35222); assay: Induction of beta-catenin phosphorylation in human HuH7 cells after 24 to 48 hrs by Western blot analysis; assay type: cell-based; conditions: Huh-7; outline: as §1
# T2 sequence (whole entry): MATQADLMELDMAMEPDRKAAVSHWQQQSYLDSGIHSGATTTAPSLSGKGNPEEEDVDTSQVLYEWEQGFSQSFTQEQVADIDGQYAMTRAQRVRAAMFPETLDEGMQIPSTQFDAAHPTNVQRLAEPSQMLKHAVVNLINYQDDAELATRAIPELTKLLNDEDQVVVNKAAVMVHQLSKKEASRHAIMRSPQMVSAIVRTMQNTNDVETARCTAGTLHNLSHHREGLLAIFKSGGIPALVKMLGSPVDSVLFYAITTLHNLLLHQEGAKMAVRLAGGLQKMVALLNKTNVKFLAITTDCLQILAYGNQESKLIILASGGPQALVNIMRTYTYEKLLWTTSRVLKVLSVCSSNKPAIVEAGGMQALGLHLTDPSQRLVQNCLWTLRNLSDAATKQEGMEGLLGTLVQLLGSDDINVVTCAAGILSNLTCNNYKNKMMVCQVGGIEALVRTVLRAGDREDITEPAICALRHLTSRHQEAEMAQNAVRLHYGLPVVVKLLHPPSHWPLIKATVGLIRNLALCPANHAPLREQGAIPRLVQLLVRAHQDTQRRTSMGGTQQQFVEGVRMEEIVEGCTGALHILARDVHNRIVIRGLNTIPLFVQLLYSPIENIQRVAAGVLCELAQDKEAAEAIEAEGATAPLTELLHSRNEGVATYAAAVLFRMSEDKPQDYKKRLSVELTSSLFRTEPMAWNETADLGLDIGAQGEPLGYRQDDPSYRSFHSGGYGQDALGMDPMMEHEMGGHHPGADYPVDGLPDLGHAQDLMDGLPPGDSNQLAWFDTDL
# [6] = target: T1, Mitogen-activated protein kinase kinase kinase 5 (Homo sapiens); assay: Activation of ASK1 in human Mahlavu cells assessed as Ser966 phosphorylation after 24 to 48 hrs by Western blot analysis; assay type: cell-based; outline: as §1
Activity [1],inhibition [4],Activity [5],Activity [6],Structure (SMILES),Activity (Mahlavu),Activity (Huh-7 [2]),Activity (Huh-7 [3])
Active,Active,Active,Active,COc1ccc(C2=Nn3c(nnc3C(C)c3ccc(CC(C)C)cc3)SC2)cc1 (centres undefined),Active,Active,Active
Active,Active,Active,Active,Cc1ccc(C2=Nn3c(nnc3C(C)c3ccc(CC(C)C)cc3)SC2)cc1 (centres undefined),Active,Active,Active
